Measured values reported in ChEMBL document CHEMBL1133696, “Development of a lead inhibitor for the A16V+S108T mutant of dihydrofolate reductase from the cycloguanil-resistant strain (T9/94) of Plasmodium falciparum” (J Med Chem, 2000).

Columns and labels:
Plasmodium falciparum [1] = experiment: Inhibition of Plasmodium falciparum T9/94 mutant; format: functional, organism-based
In short: (§1)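 Parasites kept in human erythrocytes in RPMI 1640 with 25 mM HEPES pH 7.4, 0.2% NaHCO3, gentamicin and 10% human serum, at 37 °C under 3% CO2. Clones used were TM4/8.2 (wild-type DHFR) and T9/94 RC17 (A16V+S108T). Drug dilutions were made from DMSO stocks, final DMSO 0.1%, and added to a 1.5% cell suspension at 1-2% parasitemia. After 24 h, 0.25 µCi [3H]-hypoxanthine was added for a further 18-24 h, then scintillation counting. IC50 taken from a sigmoidal curve.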

[2] = biological target: Bifunctional dihydrofolate reductase-thymidylate synthase (Plasmodium falciparum K1) (UniProt P13922); experiment: Evaluated for activity of relative to Cycloguanil
[3] = biological target: Bifunctional dihydrofolate reductase-thymidylate synthase (Plasmodium falciparum K1) (UniProt P13922); experiment: Selectivity ratio of growth inhibition against Plasmodium falciparum TM4/8.2(wild-type) and T9/94(mutant); format: functional
Plasmodium falciparum [4] = experiment: (§2) Growth inhibition (IC50) against Plasmodium falciparum wild-type TM4/8.2; format: functional, organism-based
In short: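 TM4/8.2 clone (wild-type DHFR) grown in human erythrocytes, RPMI 1640 with 25 mM HEPES pH 7.4, 0.2% NaHCO3, gentamicin, 10% human serum, 37 °C, 3% CO2. Drug from DMSO (final 0.1%), 1.5% cell suspension at 1-2% parasitemia; [3H]-hypoxanthine added after 24 h, a further 18-24 h incubation. IC50 from sigmoidal incorporation-versus-concentration curve.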

[5] = biological target: Bifunctional dihydrofolate reductase-thymidylate synthase (Plasmodium falciparum K1) (UniProt P13922); experiment: Ratio of inhibitory constant of mutant by wild-type DHFRs of Plasmodium falciparum
[6] = biological target: Bifunctional dihydrofolate reductase-thymidylate synthase (Plasmodium falciparum K1) (UniProt P13922); experiment: Evaluated for activity of compound relative to Cycloguanil
[7] = biological target: T1, Bifunctional dihydrofolate reductase-thymidylate synthase (Plasmodium falciparum K1, UniProt P13922, A16V/S108T); experiment: Evaluated for inhibition constant (Ki mut) against A16V+S108T Mutant dihydrofolate reductase of Plasmodium falciparum
[8] = biological target: T1, Bifunctional dihydrofolate reductase-thymidylate synthase; experiment: Inhibition constant (Ki mut) against A16V+S108T Mutant DHFRs of Plasmodium falciparum
[9] = Selectivity ratio of growth inhibition values of wild-type (TM4/8.2) and mutant (T9/94) clones of Plasmodium falciparum
In short: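 Clones TM4/8.2 (wild-type DHFR) and T9/94 RC17 (A16V+S108T) grown in human erythrocytes in RPMI 1640 with 25 mM HEPES pH 7.4 and 10% human serum, 37 °C, 3% CO2. 1.5% cell suspension at 1-2% parasitemia with drug in 0.1% DMSO final for 24 h, then [3H]-hypoxanthine 18-24 h. IC50 taken from sigmoidal curves; ratio is T9/94 IC50 over TM4 IC50.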

Plasmodium falciparum [10] = experiment: Growth inhibition IC50 against Plasmodium falciparum mutant T9/94; format: functional, organism-based; in short: as §1
Plasmodium falciparum [11] = experiment: as §2; format: functional, organism-based; in short: as §1; remark: listed apart in the source

T1 sequence (P13922 whole entry, looked up, stated change not applied): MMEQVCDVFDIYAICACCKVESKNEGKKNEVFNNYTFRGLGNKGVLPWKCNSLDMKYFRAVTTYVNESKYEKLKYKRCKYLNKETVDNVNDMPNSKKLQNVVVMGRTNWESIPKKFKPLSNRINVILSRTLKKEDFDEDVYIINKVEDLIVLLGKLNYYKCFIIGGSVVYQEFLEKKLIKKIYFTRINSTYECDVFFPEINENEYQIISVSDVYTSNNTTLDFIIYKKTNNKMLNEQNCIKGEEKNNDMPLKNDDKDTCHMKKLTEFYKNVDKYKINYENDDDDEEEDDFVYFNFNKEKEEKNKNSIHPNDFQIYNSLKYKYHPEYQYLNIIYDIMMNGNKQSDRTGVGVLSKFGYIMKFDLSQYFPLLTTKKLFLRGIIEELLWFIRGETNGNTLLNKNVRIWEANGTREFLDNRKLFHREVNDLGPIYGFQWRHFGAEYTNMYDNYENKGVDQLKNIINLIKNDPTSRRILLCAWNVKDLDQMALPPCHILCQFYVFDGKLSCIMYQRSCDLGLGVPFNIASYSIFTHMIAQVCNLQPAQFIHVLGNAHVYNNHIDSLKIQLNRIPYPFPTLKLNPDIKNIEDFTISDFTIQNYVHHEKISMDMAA
Bifunctional dihydrofolate reductase-thymidylate synthase (Plasmodium falciparum K1), sequence (P13922 whole entry, looked up): as the sequence (P13922 whole entry, looked up, stated change not applied) above

Compound	IC50 (Plasmodium falciparum [1]) [µM]	Relative activity [2]	IC50 ratio [3]	IC50 (Plasmodium falciparum [4]) [µM]	Ratio [5]	Relative activity [6]	Ki [7] [µM]	Ki [8] [µM]	IC50 ratio [9]	IC50 (Plasmodium falciparum [10]) [µM]	IC50 (Plasmodium falciparum [11]) [µM]
CC1N=C(N)N=C(N)N1c1cccc(Cl)c1 (stereo unspecified)	0.028	–	–	–	–	–	–	–	–	–	–
CCCC1N=C(N)N=C(N)N1c1ccc(Cl)cc1 (stereo unspecified)	0.365	3.1	5.62	0.065	23	0.08	0.107	–	–	–	–
CCC1N=C(N)N=C(N)N1c1ccc(Cl)cc1 (stereo unspecified)	0.486	2.4	12.2	0.04	52	0.14	–	0.189	–	–	–
Cc1ccc(N2C(N)=NC(N)=NC2c2ccccc2)cc1 (stereo unspecified)	0.039	5.1	0.29	0.136	22	0.13	0.17	–	–	–	–
CCC1N=C(N)N=C(N)N1c1ccc(C)cc1 (stereo unspecified)	0.517	3.9	1.89	0.273	22	0.1	–	0.128	–	–	–
CCCC1N=C(N)N=C(N)N1c1ccc(C)cc1 (stereo unspecified)	0.152	9.1	0.91	0.167	14	0.14	–	0.188	–	–	–
CC1(C)N=C(N)N=C(N)N1c1ccc(Br)cc1	2.76	0.7	89	0.031	1770	1.5	–	1.95	–	–	–
CC1N=C(N)N=C(N)N1c1ccc(Cl)c(Cl)c1 (stereo unspecified)	0.019	0.9	0.54	0.035	12.7	0.014	–	0.0178	–	–	–
CC(C)(C)C1N=C(N)N=C(N)N1c1ccc(Cl)cc1 (stereo unspecified)	2.82	–	–	2.91	–	63	–	82.7	–	–	–
NC1=NC(c2ccccc2)N(c2ccc(Br)cc2)C(N)=N1 (stereo unspecified)	0.18	1.9	3.86	0.047	31	0.07	0.09	–	–	–	–
NC1=NC(c2ccccc2)N(c2ccc(Cl)cc2)C(N)=N1 (stereo unspecified)	0.044	3	–	0.027	–	0.04	0.049	–	–	–	–
CCCCC1N=C(N)N=C(N)N1c1ccc(Cl)cc1 (stereo unspecified)	0.25	2.5	–	0.111	45	0.1	0.167	–	2.25	–	–
CC1N=C(N)N=C(N)N1c1ccc(Cl)cc1 (stereo unspecified)	0.347	2.7	1	0.348	31	0.09	–	0.127	–	–	–
NC1=NCN(c2ccccc2)C(N)=N1	0.356	220	0.03	11.6	1.8	0.4	–	0.585	–	–	–
NC1=NCN(c2ccc(F)cc2)C(N)=N1	0.312	180	0.03	9.66	1.7	0.4	–	0.469	–	–	–
CC1(C)N=C(N)N=C(N)N1c1ccc(Cl)c(Cl)c1 [CHLORCYCLOGUANIL]	–	0.73	76.8	0.004	119	0.1	–	0.131	–	0.307	–

Compound	IC50 (Plasmodium falciparum [1]) [µM]	Relative activity [2]	IC50 ratio [3]	IC50 (Plasmodium falciparum [4]) [µM]	Ratio [5]	Relative activity [6]	Ki [7] [µM]	Ki [8] [µM]	IC50 ratio [9]	IC50 (Plasmodium falciparum [10]) [µM]	IC50 (Plasmodium falciparum [11]) [µM]
Cc1ccc(N2C(N)=NC(N)=NC2(C)C)cc1	3.62	–	–	0.065	–	–	–	–	–	–	–
CC1(C)N=C(N)N=C(N)N1c1ccc(F)cc1	1	3	3.4	0.294	355	1.2	–	1.63	–	–	–
Cc1ccc(N2C(N)=NC(N)=NC2C)cc1 (stereo unspecified)	0.464	15	1	0.462	7.9	0.14	–	0.185	–	–	–
CC(C)C1N=C(N)N=C(N)N1c1ccc(Br)cc1 (stereo unspecified)	0.725	20	1.14	0.638	40	0.9	–	1.2	–	–	–
CC1(C)N=C(N)N=C(N)N1c1ccccc1	0.445	13	0.82	0.546	69	1.05	–	1.38	–	–	–
CCCC1N=C(N)N=C(N)N1c1ccc(Br)cc1 (stereo unspecified)	0.25	1.7	3.97	0.063	49	0.1	0.127	–	–	–	–
CC(C)C1N=C(N)N=C(N)N1c1ccc(Cl)cc1 (stereo unspecified)	2.82	40.3	0.97	2.91	25	1.2	–	1.54	–	–	–
NC1=NC(c2ccccc2)N(c2cccc(Cl)c2)C(N)=N1 (stereo unspecified)	0.024	7.8	0.05	0.455	0.9	0.008	0.01	–	–	–	–
NC1=NC(c2ccccc2)N(c2ccc(Cl)c(Cl)c2)C(N)=N1 (stereo unspecified)	0.029	–	–	0.04	–	–	–	–	–	–	–
Cc1ccc(N2C(N)=NC(N)=NC2C(C)C)cc1 (stereo unspecified)	3.45	111	0.42	8.22	8.7	1.11	–	1.46	–	–	–
NC1=NCN(c2ccc(Cl)cc2)C(N)=N1	0.313	16	0.33	0.952	26	0.5	0.646	–	–	–	–
CC1(C)N=C(N)N=C(N)N1c1ccc(Cl)cc1 [CYCLOGUANIL]	2.43	1	60.8	–	876	1	–	1.31	–	–	0.04
CC1N=C(N)N=C(N)N1c1ccc(Br)cc1 (stereo unspecified)	0.277	3.8	2.1	0.132	35	0.15	–	0.202	–	–	–
CC1(C)N=C(N)N=C(N)N1c1cccc(Cl)c1	0.298	–	–	0.06	–	–	–	–	–	–	–
CCC1N=C(N)N=C(N)N1c1ccc(Br)cc1 (stereo unspecified)	0.22	1.8	3.24	0.132	37	0.15	–	0.202	–	–	–
